≈ marks a conversion by molar mass, not a printed value. Calls of active or inactive are those of the source. No cut-off for these calls is given here.
Legend:
[1] = molecular target: Neuronal acetylcholine receptor subunit alpha-7 (Rattus norvegicus) (UniProt Q05941); assay: Positive allosteric modulator activity at rat alpha7 nAChR expressed in GH4C1 cells assessed as potentiation of acetylcholine response at 3 uM at -70 mV holding potential preincubated for 30 secs followed by co-application with acetylcholine by automated patch clamp assay; format: cell-based
Chain of Neuronal acetylcholine receptor subunit alpha-7 (Rattus norvegicus) (Q05941 whole entry): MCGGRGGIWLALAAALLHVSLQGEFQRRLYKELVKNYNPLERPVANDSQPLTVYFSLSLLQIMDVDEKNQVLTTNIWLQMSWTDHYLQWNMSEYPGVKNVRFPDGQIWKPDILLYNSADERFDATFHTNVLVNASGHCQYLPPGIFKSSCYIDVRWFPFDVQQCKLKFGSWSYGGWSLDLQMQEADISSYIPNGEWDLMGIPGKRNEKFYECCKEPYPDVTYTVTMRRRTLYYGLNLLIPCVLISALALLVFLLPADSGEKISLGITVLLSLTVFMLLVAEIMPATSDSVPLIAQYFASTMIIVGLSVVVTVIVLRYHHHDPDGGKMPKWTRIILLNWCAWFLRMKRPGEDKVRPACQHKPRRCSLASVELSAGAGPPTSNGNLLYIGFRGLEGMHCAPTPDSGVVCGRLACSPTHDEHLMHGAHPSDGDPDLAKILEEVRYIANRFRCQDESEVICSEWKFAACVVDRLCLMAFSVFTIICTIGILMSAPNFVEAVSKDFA
Summary of the method: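 Automated planar patch clamp on stable GH4C1 (rat) cell lines expressing rat α7 nAChR; test compound at 3 μM with an EC₂₀ acetylcholine challenge; percent change in peak current versus acetylcholine alone taken as P₃.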

[2] = Stability in mouse liver microsomes assessed as hepatic extraction ratio at 1 uM measured for 45 mins by LC-MS/MS analysis; format: ADME, Microsome; details: read-out: ERH
[3] = Solubility of the compound at pH 6.5; format: physicochemical; details: buffer
[4] = molecular target: Neuronal acetylcholine receptor subunit alpha-7 (Rattus norvegicus) (UniProt Q05941); assay: (§1) Positive allosteric modulatory activity at rat alpha7 nAChR expressed in GH4C1 cells assessed as potentiation of acetylcholine response at -70 mV holding potential preincubated for 30 secs followed by co-application with acetylcholine by manual patch clamp assay; format: cell-based
Summary of the method: (§2)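 Conventional manual patch-clamp with a fast-application system on stable GH4C1 cells expressing rat α7 nAChR; currents evoked by acetylcholine with and without test compound; peak-current change relative to acetylcholine alone gives potentiation (P₃ at 3 μM; concentration–response for EC₅₀ and Pmax).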

[5] = molecular target: Neuronal acetylcholine receptor subunit alpha-7 (Rattus norvegicus, UniProt Q05941); assay: as §1; format: cell-based; summary of the method: as §2
Chain of Neuronal acetylcholine receptor subunit alpha-7 (Q05941 whole entry): as above

[6] = Solubility of the compound at pH 2; format: physicochemical; details: buffer
[7] = molecular target: Neuronal acetylcholine receptor subunit alpha-7 (Rattus norvegicus) (UniProt Q05941); assay: Agonist activity at rat alpha7 nAChR expressed in GH4C1 cells assessed as current response at 3 uM at -70 mV holding potential by manual patch clamp assay; format: cell-based
Summary of the method: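 Manual patch clamp with fast application on stable GH4C1 cells expressing α7 nAChR; test compound applied without acetylcholine to look for evoked currents.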

Cytochrome P450 2C19 = Cytochrome P450 2C19 (Homo sapiens, UniProt P33261); assay: Inhibition of CYP2C19 (unknown origin); format: ADME
Chain of Cytochrome P450 2C19 (P33261 whole entry): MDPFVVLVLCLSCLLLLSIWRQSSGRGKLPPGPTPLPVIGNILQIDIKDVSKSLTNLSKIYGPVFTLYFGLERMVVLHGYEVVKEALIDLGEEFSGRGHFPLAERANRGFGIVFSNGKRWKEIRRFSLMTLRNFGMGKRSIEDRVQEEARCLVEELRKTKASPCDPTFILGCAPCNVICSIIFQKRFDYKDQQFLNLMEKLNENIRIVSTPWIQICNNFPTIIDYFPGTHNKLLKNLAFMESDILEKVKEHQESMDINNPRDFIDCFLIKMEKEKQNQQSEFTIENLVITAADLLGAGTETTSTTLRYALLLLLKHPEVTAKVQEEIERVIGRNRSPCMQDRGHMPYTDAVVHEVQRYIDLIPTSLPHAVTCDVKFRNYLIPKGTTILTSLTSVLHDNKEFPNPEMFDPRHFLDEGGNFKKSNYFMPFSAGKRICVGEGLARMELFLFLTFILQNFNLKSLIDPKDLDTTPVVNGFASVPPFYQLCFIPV

[8] = molecular target: Neuronal acetylcholine receptor subunit alpha-7 (Rattus norvegicus) (UniProt Q05941); assay: Positive allosteric modulatory activity at rat alpha7 nAChR expressed in GH4C1 cells assessed as potentiation of peak current at -70 mV holding potential preincubated for 30 secs followed by co-application with acetylcholine by manual patch clamp assay relative to acetylcholine-induced peak current; format: cell-based; summary of the method: as §2
[9] = Stability in human liver microsomes assessed as hepatic extraction ratio at 1 uM measured for 45 mins by LC-MS/MS analysis; format: ADME, Microsome; details: read-out: ERH
Mus musculus = assay: Reversal of scopolamine-induced memory impairment in mouse assessed as spontaneous alteration at 3 to 30 mg/kg, po administered with compond and scopolamine at 60 mins and 30 mins respectively prior to test by T-maze test; format: functional, organism-based
Summary of the method: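 Mouse T-maze continuous alternation task; reversal of scopolamine-induced loss of spontaneous alternation after ip or oral doses of 3 and 30 mg/kg; significant doses reported.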

Cytochrome P450 2C9 = Cytochrome P450 2C9 (Homo sapiens, UniProt P11712); assay: Inhibition of CYP2C9 (unknown origin); format: ADME
Chain of Cytochrome P450 2C9 (P11712 whole entry): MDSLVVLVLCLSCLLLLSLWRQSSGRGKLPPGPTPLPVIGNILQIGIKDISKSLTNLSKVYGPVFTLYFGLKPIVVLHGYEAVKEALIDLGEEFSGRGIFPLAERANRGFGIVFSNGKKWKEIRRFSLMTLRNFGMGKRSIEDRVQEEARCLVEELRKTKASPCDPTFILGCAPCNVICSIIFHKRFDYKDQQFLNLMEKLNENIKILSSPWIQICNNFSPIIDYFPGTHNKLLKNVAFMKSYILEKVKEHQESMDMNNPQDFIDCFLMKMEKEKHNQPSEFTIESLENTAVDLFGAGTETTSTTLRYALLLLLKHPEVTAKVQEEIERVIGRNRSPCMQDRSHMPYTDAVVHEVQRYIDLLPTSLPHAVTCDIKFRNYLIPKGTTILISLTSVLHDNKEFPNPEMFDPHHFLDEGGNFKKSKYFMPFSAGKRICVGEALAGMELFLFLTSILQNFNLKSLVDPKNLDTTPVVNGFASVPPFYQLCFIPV

- Activity [1]: 7900%
- hepatic extraction ratio at 0.75 h, 1 µM [2]: 0.82
- solubility [3]: > 100 µg/mL
- Activity [4]: Dose-dependent effect
- EC50 [5]: 0.025 µM
- solubility [6]: 1.6 to 3.1 µg/mL (≈ 4.05 to 7.85 µM)
- inhibition [7]: inactive
- IC50 (Cytochrome P450 2C19): > 10 µM
- Emax [8]: 650%
- hepatic extraction ratio at 0.75 h, 1 µM [9]: 0.64
- IC50 (Cytochrome P450 2C9): > 10 µM
SMILES: COc1ccc(Cl)cc1NCC1C(c2ccc(S(N)(=O)=O)cc2)C1(C)C (racemic)
- inhibition (Mus musculus): Active

Reference: ChEMBL document CHEMBL4364238, “Discovery of BNC375, a Potent, Selective, and Orally Available Type I Positive Allosteric Modulator of α7 nAChRs” (ACS Med Chem Lett, 2019)
